The record followed here is ChEMBL document CHEMBL2046381, “Defining the mechanism of action and enzymatic selectivity of psammaplin A against its epigenetic targets” (J Med Chem, 2012).

Data set [1] concerns the target T1, Histone deacetylase-like amidohydrolase (Alcaligenes sp. (strain DSM 11172) (Bordetella sp. (strain FB188)), UniProt Q70I53).
T1 sequence (Q70I53 whole entry): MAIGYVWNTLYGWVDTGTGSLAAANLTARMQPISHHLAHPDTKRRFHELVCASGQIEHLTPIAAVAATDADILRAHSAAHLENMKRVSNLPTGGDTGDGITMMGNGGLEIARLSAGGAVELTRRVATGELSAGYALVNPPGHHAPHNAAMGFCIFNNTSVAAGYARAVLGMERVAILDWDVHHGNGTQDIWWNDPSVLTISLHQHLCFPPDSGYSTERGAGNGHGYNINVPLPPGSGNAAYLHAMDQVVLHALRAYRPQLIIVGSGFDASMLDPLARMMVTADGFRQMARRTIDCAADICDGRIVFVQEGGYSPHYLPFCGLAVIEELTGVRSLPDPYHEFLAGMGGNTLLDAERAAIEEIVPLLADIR
As to the kind of experiment: Inhibition of Bordetella sp. (strain FB188) N-terminus His-tagged HDAH expressed in Escherichia coli BL21 (DE3). On the set-up: species or system Alcaligenaceae bacterium FB188. In short, it runs like this:
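Recombinant N-terminal His6-tagged HDAH from Bordetella strain FB188, expressed in E. coli BL21, purified on zinc-loaded His-Trap column, eluted with 500 mM imidazole, dialyzed into assay buffer (>98% pure by SDS-PAGE). Tested directly against compounds; thiols generated in situ from disulfides with TCEP.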

A further data set has as its target T2, Histone deacetylase 7 (Homo sapiens, UniProt Q8WUI4).
T2 sequence (Q8WUI4 whole entry): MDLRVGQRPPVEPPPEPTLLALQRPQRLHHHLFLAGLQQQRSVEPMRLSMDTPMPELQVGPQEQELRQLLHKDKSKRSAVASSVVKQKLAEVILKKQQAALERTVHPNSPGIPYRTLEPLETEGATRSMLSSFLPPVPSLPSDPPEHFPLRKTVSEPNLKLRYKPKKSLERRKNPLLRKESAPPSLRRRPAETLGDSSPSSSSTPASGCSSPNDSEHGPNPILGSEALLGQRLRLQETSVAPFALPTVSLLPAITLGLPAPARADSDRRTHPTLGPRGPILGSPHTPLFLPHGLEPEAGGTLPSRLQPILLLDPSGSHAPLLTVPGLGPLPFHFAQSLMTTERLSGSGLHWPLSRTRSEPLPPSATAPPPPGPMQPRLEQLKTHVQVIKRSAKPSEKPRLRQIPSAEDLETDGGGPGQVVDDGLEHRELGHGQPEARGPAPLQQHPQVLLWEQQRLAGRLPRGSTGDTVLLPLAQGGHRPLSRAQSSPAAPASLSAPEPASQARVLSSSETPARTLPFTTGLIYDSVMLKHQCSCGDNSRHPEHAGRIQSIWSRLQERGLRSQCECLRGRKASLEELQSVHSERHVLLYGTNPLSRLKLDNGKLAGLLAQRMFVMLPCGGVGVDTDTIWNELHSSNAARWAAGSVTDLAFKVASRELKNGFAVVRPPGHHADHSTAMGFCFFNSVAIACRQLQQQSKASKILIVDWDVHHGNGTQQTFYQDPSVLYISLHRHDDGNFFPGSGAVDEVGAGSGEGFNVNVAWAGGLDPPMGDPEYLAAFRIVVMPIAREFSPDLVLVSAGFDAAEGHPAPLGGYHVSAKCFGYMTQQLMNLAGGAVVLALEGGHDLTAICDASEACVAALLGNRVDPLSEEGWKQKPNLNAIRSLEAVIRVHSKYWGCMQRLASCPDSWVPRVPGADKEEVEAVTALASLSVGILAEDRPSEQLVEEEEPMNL
The data set is described as follows: Inhibition of human recombinant HDAC7 using Boc-lys(Ac)-AMC as substrate preincubated for 20 mins with substrate measured after 60 mins by fluorescence analysis.

Data set [2] can be described thus: Growth inhibition of human WI38 cells after 96 hrs by sulphorhodamine B assay. The settings on record: WI-38 cells. In kind it is cell-based. Summed up:
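SRB growth assay; MCF7 and WI38 seeded 4000 cells/well, A549 2000 cells/well, attached overnight, then exposed to freshly made drug solutions (0.1 to 50 μM) for 96 h. Fixed with cold 10% TCA, stained with 0.4% SRB; absorbance at 540 nm as percent of untreated control, IC50 from mean absorbance.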

In the next data set the test system is MCF7. The data set is described as follows: Selectivity index, ratio of GI50 for human A549 cells to GI50 for human MCF7 cells. In kind it is functional.

For the molecule `N/N=C(\Cc1ccc(O)c(Br)c1)C(=O)NCCS`, the concentration for half-maximal inhibition (IC50) in data set [1] came to 32 µM; at Histone deacetylase 7, 45 µM. This molecule also displayed a GI50 at 96 h in data set [2] of 37.2 µM. In addition, the RatioGI50 with MCF7 is listed as 10.

What is called IC50 is the concentration that gives 50% inhibition. In general, GI50 refers to the concentration at which growth is held to half of that of the control. High values mean lower sensitivity of the cells, low ones greater sensitivity of the cells.
